Activity calls are given as the source filed them. The rule behind the calls is not given here.
Columns and labels:
[1] = biological target: Proto-oncogene tyrosine-protein kinase Src (Homo sapiens) (UniProt P12931); experiment: Inhibition of SRC at 10 uM incubated for 60 mins using poly(Glu,Tyr)4:1 substrate and 10 uM ATP by ELISA
Outline: (§1)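 ELISA with Poly(Glu,Tyr)4:1 (20 μg/mL) precoated as substrate and 10 μM ATP, in 50 mM HEPES pH 7.4, 20 mM MgCl2, 0.1 mM MnCl2, 0.2 mM Na3VO4, 1 mM DTT. Compound was tested at 10 μM, in duplicate. Kinase reaction ran 60 min at 37 °C. Phosphotyrosine was detected with PY99 and HRP anti-mouse IgG, developed with o-phenylenediamine/H2O2, stopped with H2SO4 and read at 492 nm. Inhibition = [1 − A492 treated/A492 control] × 100%. References: lapatinib (ErbB2) and PP2 (Src), each at 10 μM.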

[2] = system: MDA-MB-435; experiment: Inhibition of colony formation in human MDA-MB-435 cells at 10 uM treated continuously for 7 days by crystal violet staining based colony formation assay; assay type: functional, cell-based
Outline: (§2)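 MDA-MB-435 cells (500 per well) were adhered overnight and treated with compound at 10 μM, or across a dose range. The methods describe a 24 h treatment, then PBS washing and 7–10 days regrowth; the figure legend describes continuous 7-day treatment. Colonies were fixed and stained with 2% crystal violet containing 1% glutaraldehyde, then imaged.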

[3] = system: LNCaP; experiment: Cytotoxicity against human LNCAP cells incubated for 72 hrs by MTT assay; assay type: functional, cell-based
Outline: (§3)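 Cells were kept in DMEM (MDA-MB-435, MCF7, LNCaP) or RPMI (HT29, HCT116) with 10% heat-inactivated FBS and 2 mM L-glutamine, subconfluent and in exponential growth. They were seeded, allowed to adhere overnight, then exposed continuously to compound (10 mM DMSO stock) for 72 h. MTT was added to 0.3 mg/mL final for 3–4 h at 37 °C, formazan was dissolved in DMSO, and absorbance was read at 570 nm. Runs were in triplicate; IC50 came from log concentration versus percent cell kill.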

[4] = system: HT-29; experiment: Cytotoxicity against human HT-29 cells incubated for 72 hrs by MTT assay; assay type: functional, cell-based; conditions: HT-29, 72 h; outline: as §3
[5] = system: MCF7; experiment: Cytotoxicity against human MCF7 cells incubated for 72 hrs by MTT assay; assay type: functional, cell-based; conditions: MCF7, 72 h; outline: as §3
[6] = system: SK-BR-3; experiment: Cytotoxicity against human SKBR3 cells incubated for 72 hrs by MTT assay; assay type: functional, cell-based; conditions: SK-BR-3, 72 h
[7] = system: HCT-116; experiment: Cytotoxicity against p53 expressing human HCT116 cells incubated for 72 hrs by MTT assay; assay type: functional, cell-based; conditions: HCT-116, 72 h; outline: as §3
[8] = system: HCT-116; experiment: Cytotoxicity against p53 deficient human HCT116 cells incubated for 72 hrs by MTT assay; assay type: functional, cell-based; conditions: HCT-116, 72 h; outline: as §3
[9] = system: MDA-MB-435; experiment: Cytotoxicity against human MDA-MB-435 cells incubated for 72 hrs by MTT assay; assay type: functional, cell-based; conditions: MDA-MB-435, 72 h; outline: as §3
[10] = biological target: Vascular endothelial growth factor receptor 2 (Homo sapiens) (UniProt P35968); conditions: at 10 µM
[11] = biological target: Angiopoietin-1 receptor (Homo sapiens) (UniProt Q02763); experiment: Inhibition of TIE2 at 10 uM in presence of ATP at Km level by kinase profiler method
[12] = biological target: Hepatocyte growth factor receptor (Homo sapiens) (UniProt P08581); experiment: Inhibition of MET at 10 uM in presence of ATP at Km level by kinase profiler method
[13] = biological target: Vascular endothelial growth factor receptor 2 (Homo sapiens) (UniProt P35968); experiment: Inhibition of KDR at 10 uM in presence of ATP at Km level by kinase profiler method
[14] = biological target: Fibroblast growth factor receptor 1 (Homo sapiens) (UniProt P11362); experiment: Inhibition of FGFR1 at 10 uM in presence of ATP at Km level by kinase profiler method
[15] = biological target: Insulin-like growth factor 1 receptor (Homo sapiens) (UniProt P08069); experiment: Inhibition of IGF1R at 10 uM in presence of ATP at Km level by kinase profiler method
[16] = biological target: Receptor tyrosine-protein kinase erbB-2 (Homo sapiens) (UniProt P04626); experiment: Inhibition of ErbB2 at 10 uM incubated for 60 mins using poly(Glu,Tyr)4:1 substrate and 10 uM ATP by ELISA; outline: as §1
[17] = system: HEY; experiment: Cytotoxicity against human HEY cells incubated for 72 hrs by MTT assay; assay type: functional, cell-based
[18] = system: Tyrosine-protein kinase ABL1 (Homo sapiens), P00519 [T315I]; experiment: Inhibition of Abl T315I mutant at 10 uM in presence of ATP at Km level by kinase profiler method
[19] = biological target: T1, Aurora kinase A (Homo sapiens) (UniProt O14965); experiment: Inhibition of Aurora A kinase at 10 uM in presence of ATP at Km level by kinase profiler method
T1 sequence (whole entry): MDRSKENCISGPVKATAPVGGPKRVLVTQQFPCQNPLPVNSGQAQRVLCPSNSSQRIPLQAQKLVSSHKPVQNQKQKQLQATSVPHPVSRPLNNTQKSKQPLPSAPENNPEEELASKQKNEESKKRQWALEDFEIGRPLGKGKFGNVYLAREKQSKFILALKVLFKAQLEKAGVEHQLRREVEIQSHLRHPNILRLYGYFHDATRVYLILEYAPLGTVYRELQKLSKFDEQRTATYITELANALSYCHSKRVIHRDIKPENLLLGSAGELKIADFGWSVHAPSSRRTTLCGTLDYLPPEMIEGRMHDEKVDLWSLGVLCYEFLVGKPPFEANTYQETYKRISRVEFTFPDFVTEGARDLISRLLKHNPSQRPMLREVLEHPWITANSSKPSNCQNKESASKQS

[20] = biological target: Tyrosine-protein kinase Lck (Homo sapiens) (UniProt P06239); experiment: Inhibition of LCK at 10 uM in presence of ATP at Km level by kinase profiler method
[21] = system: MDA-MB-435; experiment: Induction of cell cycle arrest in human in human MDA-MB-435 cells assessed as accumulation at G0/G1 phase at 2 times cytotoxic IC50 level after 48 hrs by propidium iodide staining based flow cytometry (reference value: 36%); assay type: functional
[22] = system: MDA-MB-435; experiment: Induction of cell cycle arrest in human in human MDA-MB-435 cells assessed as accumulation at G0/G1 phase at 2 times cytotoxic IC50 level after 12 hrs by propidium iodide staining based flow cytometry; assay type: functional
[23] = biological target: T2, Human immunodeficiency virus type 1 integrase (Human immunodeficiency virus 1, UniProt Q7ZJM1); experiment: Inhibition of HIV1 integrase strand transfer activity using [32P]-labeled linear oligonucleotide substrate
[24] = biological target: T2, Human immunodeficiency virus type 1 integrase; experiment: Inhibition of HIV1 integrase 3'-processing activity using [32P]-labeled linear oligonucleotide substrate
[25] = system: MDA-MB-435; experiment: Induction of cell cycle arrest in human in human MDA-MB-435 cells assessed as accumulation at G0/G1 phase at 2 times cytotoxic IC50 level after 12 to 48 hrs by propidium iodide staining based flow cytometry; assay type: functional
[26] = system: MDA-MB-435; experiment: Inhibition of colony formation in human MDA-MB-435 cells treated continuously for 7 days by crystal violet staining based colony formation assay; assay type: functional, cell-based; outline: as §2

Sequence of Proto-oncogene tyrosine-protein kinase Src (Homo sapiens) (P12931 2-536 limits assumed): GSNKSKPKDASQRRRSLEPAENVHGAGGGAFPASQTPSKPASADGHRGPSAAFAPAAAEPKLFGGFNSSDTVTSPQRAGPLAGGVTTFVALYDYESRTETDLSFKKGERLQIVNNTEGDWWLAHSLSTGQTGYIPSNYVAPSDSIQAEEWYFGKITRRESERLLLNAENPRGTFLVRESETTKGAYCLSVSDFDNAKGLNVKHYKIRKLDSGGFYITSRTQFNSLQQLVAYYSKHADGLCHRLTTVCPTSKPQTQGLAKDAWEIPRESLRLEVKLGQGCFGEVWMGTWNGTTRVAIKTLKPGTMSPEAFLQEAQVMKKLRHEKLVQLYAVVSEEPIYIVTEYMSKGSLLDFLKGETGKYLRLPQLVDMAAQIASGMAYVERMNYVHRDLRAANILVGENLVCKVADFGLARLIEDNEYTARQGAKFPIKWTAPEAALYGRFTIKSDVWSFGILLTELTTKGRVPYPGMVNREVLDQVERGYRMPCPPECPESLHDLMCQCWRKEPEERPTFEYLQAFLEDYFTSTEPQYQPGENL
Sequence of Fibroblast growth factor receptor 1 (Homo sapiens) (P11362 22-822 limits assumed): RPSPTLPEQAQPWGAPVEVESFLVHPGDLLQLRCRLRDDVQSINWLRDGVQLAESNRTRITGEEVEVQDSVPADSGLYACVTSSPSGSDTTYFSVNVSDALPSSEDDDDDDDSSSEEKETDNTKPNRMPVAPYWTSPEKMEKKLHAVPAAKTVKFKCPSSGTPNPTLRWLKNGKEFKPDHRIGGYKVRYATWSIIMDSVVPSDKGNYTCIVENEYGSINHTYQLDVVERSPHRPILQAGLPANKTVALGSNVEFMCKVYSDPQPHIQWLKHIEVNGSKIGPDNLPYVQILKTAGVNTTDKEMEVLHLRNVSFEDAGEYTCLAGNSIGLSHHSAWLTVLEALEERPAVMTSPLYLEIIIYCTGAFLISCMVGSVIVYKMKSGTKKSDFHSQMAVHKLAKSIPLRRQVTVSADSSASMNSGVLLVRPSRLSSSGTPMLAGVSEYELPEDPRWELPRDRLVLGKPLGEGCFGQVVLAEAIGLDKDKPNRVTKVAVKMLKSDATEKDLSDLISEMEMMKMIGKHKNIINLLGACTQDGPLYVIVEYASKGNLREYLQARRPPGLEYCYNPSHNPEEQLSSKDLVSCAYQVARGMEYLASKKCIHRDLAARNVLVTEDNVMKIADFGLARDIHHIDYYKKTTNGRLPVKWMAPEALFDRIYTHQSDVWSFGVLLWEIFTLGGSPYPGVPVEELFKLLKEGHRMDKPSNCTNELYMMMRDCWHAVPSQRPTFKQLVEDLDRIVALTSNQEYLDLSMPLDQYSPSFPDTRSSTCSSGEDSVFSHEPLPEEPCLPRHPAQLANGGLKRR
Sequence of Receptor tyrosine-protein kinase erbB-2 (Homo sapiens) (P04626 whole entry): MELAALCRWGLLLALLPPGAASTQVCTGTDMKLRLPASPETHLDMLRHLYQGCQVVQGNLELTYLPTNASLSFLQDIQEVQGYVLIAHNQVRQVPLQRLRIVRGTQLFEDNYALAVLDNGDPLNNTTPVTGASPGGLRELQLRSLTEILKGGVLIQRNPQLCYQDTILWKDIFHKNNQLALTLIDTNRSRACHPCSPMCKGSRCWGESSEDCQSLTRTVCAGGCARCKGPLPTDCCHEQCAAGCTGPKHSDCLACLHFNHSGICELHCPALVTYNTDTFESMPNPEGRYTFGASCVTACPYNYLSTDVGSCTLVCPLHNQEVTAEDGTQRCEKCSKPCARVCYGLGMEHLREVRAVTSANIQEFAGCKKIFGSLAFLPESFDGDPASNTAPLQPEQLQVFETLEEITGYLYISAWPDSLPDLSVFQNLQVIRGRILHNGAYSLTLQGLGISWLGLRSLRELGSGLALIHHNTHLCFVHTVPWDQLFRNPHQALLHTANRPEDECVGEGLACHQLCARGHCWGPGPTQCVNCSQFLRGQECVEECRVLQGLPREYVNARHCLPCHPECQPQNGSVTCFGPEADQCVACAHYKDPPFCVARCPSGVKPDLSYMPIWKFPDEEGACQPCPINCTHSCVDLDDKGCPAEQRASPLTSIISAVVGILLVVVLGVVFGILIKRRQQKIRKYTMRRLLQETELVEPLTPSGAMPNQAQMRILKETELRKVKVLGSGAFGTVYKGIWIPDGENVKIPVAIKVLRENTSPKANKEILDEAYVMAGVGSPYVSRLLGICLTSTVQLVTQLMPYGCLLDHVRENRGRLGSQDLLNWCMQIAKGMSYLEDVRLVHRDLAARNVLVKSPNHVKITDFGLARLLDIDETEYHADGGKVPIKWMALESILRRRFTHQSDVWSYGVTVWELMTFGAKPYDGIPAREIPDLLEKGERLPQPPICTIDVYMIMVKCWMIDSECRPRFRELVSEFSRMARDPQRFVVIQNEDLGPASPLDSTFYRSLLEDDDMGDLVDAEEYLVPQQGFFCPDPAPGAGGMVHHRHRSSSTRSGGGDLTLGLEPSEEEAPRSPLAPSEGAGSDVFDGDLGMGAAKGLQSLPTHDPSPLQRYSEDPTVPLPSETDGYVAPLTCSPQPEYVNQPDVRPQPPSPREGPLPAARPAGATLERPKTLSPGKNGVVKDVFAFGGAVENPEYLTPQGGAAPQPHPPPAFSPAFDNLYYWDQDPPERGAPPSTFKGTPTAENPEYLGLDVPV
Sequence of Insulin-like growth factor 1 receptor (Homo sapiens) (P08069 31-736 limits assumed): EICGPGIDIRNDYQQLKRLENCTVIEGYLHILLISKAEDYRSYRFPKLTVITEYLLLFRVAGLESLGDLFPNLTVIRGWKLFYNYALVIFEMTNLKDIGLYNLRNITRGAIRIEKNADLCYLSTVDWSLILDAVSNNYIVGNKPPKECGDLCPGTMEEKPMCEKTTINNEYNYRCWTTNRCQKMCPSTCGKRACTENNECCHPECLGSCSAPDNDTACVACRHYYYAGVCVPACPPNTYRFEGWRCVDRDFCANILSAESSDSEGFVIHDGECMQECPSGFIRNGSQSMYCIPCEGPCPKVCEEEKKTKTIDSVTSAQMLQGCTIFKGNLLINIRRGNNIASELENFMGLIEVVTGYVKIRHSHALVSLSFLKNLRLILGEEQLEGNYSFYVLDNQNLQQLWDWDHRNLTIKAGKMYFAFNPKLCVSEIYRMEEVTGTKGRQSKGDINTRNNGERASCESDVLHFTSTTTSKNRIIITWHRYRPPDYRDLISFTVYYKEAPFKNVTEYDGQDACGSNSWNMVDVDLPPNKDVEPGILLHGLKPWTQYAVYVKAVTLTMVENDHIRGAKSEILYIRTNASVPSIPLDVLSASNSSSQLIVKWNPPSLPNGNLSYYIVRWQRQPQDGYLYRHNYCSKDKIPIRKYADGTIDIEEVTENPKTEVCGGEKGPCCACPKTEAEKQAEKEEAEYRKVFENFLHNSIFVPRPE
Sequence of Insulin-like growth factor 1 receptor (Homo sapiens) (P08069 741-1367 limits assumed): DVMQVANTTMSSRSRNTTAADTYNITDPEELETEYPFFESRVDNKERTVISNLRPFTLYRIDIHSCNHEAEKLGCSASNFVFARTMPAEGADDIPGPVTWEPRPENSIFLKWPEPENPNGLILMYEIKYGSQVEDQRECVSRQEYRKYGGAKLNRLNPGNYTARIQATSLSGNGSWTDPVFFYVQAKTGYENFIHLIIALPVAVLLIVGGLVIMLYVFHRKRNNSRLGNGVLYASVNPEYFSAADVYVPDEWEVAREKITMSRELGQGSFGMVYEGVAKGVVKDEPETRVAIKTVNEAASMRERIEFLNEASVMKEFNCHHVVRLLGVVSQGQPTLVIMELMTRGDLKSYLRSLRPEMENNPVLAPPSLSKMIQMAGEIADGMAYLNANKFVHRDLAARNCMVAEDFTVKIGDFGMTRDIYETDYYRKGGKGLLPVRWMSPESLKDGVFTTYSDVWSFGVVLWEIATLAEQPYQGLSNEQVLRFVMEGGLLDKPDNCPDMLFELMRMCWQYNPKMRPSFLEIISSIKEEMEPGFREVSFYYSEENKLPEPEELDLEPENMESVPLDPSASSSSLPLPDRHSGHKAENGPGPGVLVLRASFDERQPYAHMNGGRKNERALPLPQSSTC
Sequence of Tyrosine-protein kinase Lck (Homo sapiens) (P06239 2-509 limits assumed): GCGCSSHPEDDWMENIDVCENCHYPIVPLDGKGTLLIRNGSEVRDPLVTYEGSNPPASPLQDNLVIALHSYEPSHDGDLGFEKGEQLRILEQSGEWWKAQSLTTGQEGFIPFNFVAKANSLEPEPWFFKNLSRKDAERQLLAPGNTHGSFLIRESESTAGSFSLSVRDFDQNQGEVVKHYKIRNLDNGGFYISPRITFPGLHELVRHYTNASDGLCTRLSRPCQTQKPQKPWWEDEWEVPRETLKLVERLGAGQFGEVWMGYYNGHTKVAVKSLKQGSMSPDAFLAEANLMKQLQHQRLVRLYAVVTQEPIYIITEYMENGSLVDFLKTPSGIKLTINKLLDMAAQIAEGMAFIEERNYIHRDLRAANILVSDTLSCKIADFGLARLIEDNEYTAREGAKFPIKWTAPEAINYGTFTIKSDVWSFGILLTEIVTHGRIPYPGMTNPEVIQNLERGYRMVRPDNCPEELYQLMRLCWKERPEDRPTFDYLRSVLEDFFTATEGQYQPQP
T2 sequence (Q7ZJM1 whole entry): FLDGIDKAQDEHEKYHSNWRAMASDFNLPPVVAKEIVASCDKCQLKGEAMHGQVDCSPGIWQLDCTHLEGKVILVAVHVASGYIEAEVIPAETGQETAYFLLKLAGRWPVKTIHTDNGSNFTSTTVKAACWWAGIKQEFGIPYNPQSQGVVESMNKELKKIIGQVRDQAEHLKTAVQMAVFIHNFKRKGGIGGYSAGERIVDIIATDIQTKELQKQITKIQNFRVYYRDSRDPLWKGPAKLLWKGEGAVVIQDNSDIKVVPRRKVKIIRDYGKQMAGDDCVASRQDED

| Structure (SMILES) | inhibition [1] [%] | inhibition [10] [%] | inhibition [14] | inhibition [15] | inhibition [16] [%] | inhibition [2] | IC50 [3] [µM] | IC50 [4] [µM] | IC50 [5] [µM] | IC50 [6] [µM] | IC50 [7] [µM] | IC50 [8] [µM] | IC50 [9] [µM] | IC50 [17] [µM] | further results |
| --- | --- | --- | --- | --- | --- | --- | --- | --- | --- | --- | --- | --- | --- | --- | --- |
| COc1ccc(CNC(=O)c2nc(Br)c3cccnc3c2N[C@H]2CC[C@H](N)CC2)cc1 | 76 | 2 | Active | Active | 0 |  |  |  |  | 5 | 3 |  | 5 | 4 | inhibition [11]: Active; inhibition [12]: Active; inhibition [13]: Active |
| N[C@H]1CC[C@H](Nc2c(C(=O)NCc3ccc(Cl)cc3Cl)nc(Br)c3cccnc23)CC1 | 90 | 41 | Active | Active | 13 |  |  |  |  | 6 | 6 |  | 5.8 | 5 | inhibition [18]: Active; inhibition [19]: Active; inhibition [20]: Active |
| NCCCNc1c(C(=O)NCc2ccc(F)cc2)nc(Br)c2cccnc12 |  |  |  |  |  | Active |  |  | 6 |  | > 20 | 18 | 5 |  | Activity [21]: 61%; Activity [22]: Active; IC50 [23]: > 100 µM; IC50 [24]: > 100 µM |
| N[C@H]1CC[C@H](Nc2c(C(=O)NCc3ccc(F)cc3)nc(Br)c3cccnc23)CC1 | 13 |  |  |  | 7 | Active | 5 | < 1 | 2 | 2 | 7 | 4 | 6 |  | Activity [25]: Active; inhibition [26]: Dose-dependent effect |

Second part, led by results:

| inhibition [1] [%] | inhibition [10] [%] | inhibition [14] | inhibition [15] | inhibition [16] [%] | Structure (SMILES) | inhibition [2] | IC50 [3] [µM] | IC50 [4] [µM] | IC50 [5] [µM] | IC50 [6] [µM] | IC50 [7] [µM] | IC50 [8] [µM] | IC50 [9] [µM] | IC50 [17] [µM] | further results |
| --- | --- | --- | --- | --- | --- | --- | --- | --- | --- | --- | --- | --- | --- | --- | --- |
| 18 | 0 |  |  |  | NCCCCCCNc1c(C(=O)NCc2ccc(F)cc2)nc(Br)c2cccnc12 | Active | 8 | 5 | 2 | 3 | 7 | > 10 | 6 |  |  |
| 70 | 34 | Active | Active | 0 | N[C@H]1CC[C@H](Nc2c(C(=O)NCc3ccc(Cl)cc3)nc(Br)c3cccnc23)CC1 |  |  |  |  | 2 | 4 |  | 1 | 1 | inhibition [18]: Active; inhibition [19]: Active; inhibition [20]: Active |
| 9 | 0 |  |  | 1 | O=C(NCc1ccc(F)cc1)c1nc(Br)c2cccnc2c1NC1CCNCC1 | Active | 6 | 4 | 3 | 1 | 9.2 | 6 | 7 |  |  |

Source: ChEMBL document CHEMBL2176962, “Repositioning HIV-1 integrase inhibitors for cancer therapeutics: 1,6-naphthyridine-7-carboxamide as a promising scaffold with drug-like properties” (J Med Chem, 2012)
